# Active and inactive are the calls of the source. The rule behind the calls is not given here.
# Assays:
# [1] = target: Integrin alpha-V/beta-3 (Homo sapiens, UniProt P05106+P06756); assay: Inhibition of integrin alphavbeta3 mediated cell adhesion of human M21 cells to vitronectin; type: cell-based
# Outline: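 Non-tissue-culture plastic 96-well plates were coated overnight with 2 µg/ml vitronectin. M21 cells were seeded with or without graded compound concentrations and allowed to adhere for 1 h at 37 °C. Adherent cells were fixed and stained, and the plates were read at 570 nm. Inhibition was calculated with compound-free wells as 100% adhesion.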
# [2] = test system: M21; assay: Inhibition of human M21 cell migration assessed by measuring migration distance after 16 hrs at 30 uM by scrape motility assay; type: functional
# Outline: (§1)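 Scrape motility assay with M21 melanoma cells on vitronectin-coated plates, treated with compound at 7.5, 15.0 or 30.0 µM. Migration distance was measured by phase-contrast microscopy at 8 h or 16 h. Percent inhibition was taken against untreated cells. Means ± SD of nine determinations from three independent experiments.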
# [3] = test system: HUVEC; assay: Inhibition of bFGF-induced capillary-like structure formation in HUVECs at 30 uM after 6 hrs; type: functional, cell-based; conditions: Homo sapiens
# Outline: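 HUVECs in ECM gel stimulated with 100 ng/ml bFGF, with or without compound, for 6 h. PBS served as the unstimulated control. Capillary-like structures were viewed by phase-contrast microscopy.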
# [4] = test system: M21; assay: Inhibition of human M21 cell migration after 8 hrs at 30 uM by scrape motility assay; type: functional; conditions: M21, 8 h; outline: as §1
# [5] = test system: M21; assay: Inhibition of human M21 cell migration assessed by measuring migration distance after 8 hrs at 7.5 uM by scrape motility assay; type: functional; outline: as §1
# [6] = test system: M21; assay: Inhibition of human M21 cell migration assessed by measuring migration distance after 8 hrs at 15 uM by scrape motility assay; type: functional; outline: as §1
# [7] = test system: M21; assay: Inhibition of human M21 cell migration assessed by measuring migration distance after 8 hrs at 30 uM by scrape motility assay; type: functional; outline: as §1
# [8] = test system: M21; assay: Inhibition of human M21 cell migration after 8 hrs at 15 uM by scrape motility assay; type: functional; conditions: M21, 8 h; outline: as §1
# [9] = test system: M21; assay: Inhibition of human M21 cell migration after 8 hrs at 7.5 uM by scrape motility assay; type: functional; conditions: M21, 8 h; outline: as §1
# [10] = test system: M21; assay: Inhibition of human M21 cell migration at 15 uM after 16 hrs by scrape motility assay; type: functional; conditions: M21, 16 h; outline: as §1
# [11] = test system: M21; assay: Inhibition of human M21 cell migration at 30 uM after 16 hrs by scrape motility assay; type: functional; conditions: M21, 16 h; outline: as §1
# [12] = test system: M21; assay: Inhibition of human M21 cell migration at 7.5 uM after 16 hrs by scrape motility assay; type: functional; conditions: M21, 16 h; outline: as §1
# [13] = test system: M21; assay: Inhibition of human M21 cell migration assessed by measuring migration distance after 16 hrs at 7.5 uM by scrape motility assay; type: functional; outline: as §1
# [14] = test system: M21; assay: Inhibition of human M21 cell migration assessed by measuring migration distance after 16 hrs at 15 uM by scrape motility assay; type: functional; outline: as §1
# Integrin alpha-V/beta-3, sequence (P05106 27-788 limits assumed): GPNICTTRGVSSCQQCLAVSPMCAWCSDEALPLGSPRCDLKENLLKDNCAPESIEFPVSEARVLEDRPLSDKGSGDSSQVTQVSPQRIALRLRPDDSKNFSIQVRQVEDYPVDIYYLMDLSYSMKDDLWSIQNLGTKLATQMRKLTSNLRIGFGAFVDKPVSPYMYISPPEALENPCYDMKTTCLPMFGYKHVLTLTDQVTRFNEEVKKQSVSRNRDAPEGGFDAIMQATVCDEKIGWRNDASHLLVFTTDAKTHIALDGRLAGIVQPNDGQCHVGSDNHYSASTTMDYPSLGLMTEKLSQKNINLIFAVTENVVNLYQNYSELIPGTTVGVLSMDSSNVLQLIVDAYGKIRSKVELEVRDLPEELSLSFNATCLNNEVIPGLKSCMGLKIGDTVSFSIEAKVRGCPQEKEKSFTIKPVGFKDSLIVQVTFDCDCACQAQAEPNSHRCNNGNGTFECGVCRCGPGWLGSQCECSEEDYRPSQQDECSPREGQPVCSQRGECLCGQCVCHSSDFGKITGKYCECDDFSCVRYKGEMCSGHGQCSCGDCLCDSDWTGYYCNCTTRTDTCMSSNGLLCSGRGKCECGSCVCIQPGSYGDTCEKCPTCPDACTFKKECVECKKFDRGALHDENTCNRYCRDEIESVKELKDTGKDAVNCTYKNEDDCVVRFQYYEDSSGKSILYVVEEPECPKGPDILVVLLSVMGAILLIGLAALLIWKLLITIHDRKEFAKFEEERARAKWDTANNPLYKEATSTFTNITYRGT
# Integrin alpha-V/beta-3, sequence (P06756 31-889 limits assumed): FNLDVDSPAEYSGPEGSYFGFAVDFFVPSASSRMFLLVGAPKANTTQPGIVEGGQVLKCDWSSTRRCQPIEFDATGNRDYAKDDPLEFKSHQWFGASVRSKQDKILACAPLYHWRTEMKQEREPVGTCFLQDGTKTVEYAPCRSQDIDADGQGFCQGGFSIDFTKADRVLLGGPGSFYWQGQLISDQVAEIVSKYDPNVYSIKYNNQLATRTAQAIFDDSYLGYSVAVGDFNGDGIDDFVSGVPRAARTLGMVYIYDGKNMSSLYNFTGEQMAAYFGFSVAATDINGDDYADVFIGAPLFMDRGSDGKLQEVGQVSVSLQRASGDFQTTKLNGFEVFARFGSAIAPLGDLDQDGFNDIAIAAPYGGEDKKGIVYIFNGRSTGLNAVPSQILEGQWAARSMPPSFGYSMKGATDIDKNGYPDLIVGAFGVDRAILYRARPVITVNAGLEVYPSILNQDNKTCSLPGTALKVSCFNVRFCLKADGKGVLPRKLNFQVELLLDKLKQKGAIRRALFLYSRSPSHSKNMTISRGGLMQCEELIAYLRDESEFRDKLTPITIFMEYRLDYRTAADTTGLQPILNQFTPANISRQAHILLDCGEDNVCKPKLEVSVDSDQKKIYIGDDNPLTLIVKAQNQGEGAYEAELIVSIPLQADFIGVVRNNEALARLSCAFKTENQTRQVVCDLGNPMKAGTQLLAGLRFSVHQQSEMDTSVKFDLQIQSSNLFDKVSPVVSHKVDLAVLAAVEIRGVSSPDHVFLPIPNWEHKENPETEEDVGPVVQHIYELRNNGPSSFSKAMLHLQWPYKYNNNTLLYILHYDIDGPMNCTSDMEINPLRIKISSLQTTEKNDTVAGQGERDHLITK
# Integrin alpha-V/beta-3, sequence (P06756 891-1048 limits assumed): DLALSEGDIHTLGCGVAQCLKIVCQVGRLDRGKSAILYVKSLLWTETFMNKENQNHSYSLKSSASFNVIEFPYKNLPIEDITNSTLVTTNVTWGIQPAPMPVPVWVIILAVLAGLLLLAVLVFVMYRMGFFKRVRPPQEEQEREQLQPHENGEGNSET
SMILES,IC50 [1] [µM],further results
NC(N)=NC(N)=Nc1ccc(SC(F)F)cc1,178,
N=C(N)NC(=N)Nc1ccccc1Cl,> 200,
N=C(N)NC(=N)Nc1ccccc1 [PHENYL BIGUANIDE],> 200,
CCOc1ccccc1N=C(N)N=C(N)N,> 200,
Cn1cnnc1SCC(=O)Nc1ccc(-c2nc3ccc(NC(=O)CSc4nncn4C)cc3o2)c(O)c1,162,
CSc1ccccc1N=C(N)N=C(N)N,> 200,
N=C(N)NC(=N)Nc1cccc(Cl)c1,191,
CCOC(=O)c1cccc(N=C(N)N=C(N)N)c1,> 200,
CSc1cccc(NC(=N)NC(=N)N)c1,> 200,
O=C(Nc1ccccc1C(=O)O)c1ccc(N2C(=O)c3ccc(Oc4ccc([N+](=O)[O-])cc4)cc3C2=O)cc1,180,
Cc1ccc(Cl)cc1N=C(N)N=C(N)N,> 200,
N=C(N)NC(=N)Nc1ccc(Cl)cc1 [4-CHLOROPHENYLBIGUANIDE],149,

# Compounds with a lower IC50 [1], results first:
IC50 [1] [µM],SMILES,further results
143,COc1cc(/C=C2\C(=O)N(c3ccc(C(=O)O)cc3)N=C2C)ccc1OC(=O)c1ccccc1,
137,COc1cc(NS(=O)(=O)c2ccc(NC(=O)COc3ccc(Cl)cc3Cl)cc2)nc(OC)n1,
132,CCOc1cc(/C=c2\sc3nc4c(C)cccc4n3c2=O)cc(Br)c1OCC(=O)O,
127,N=C(N)NC(=N)Nc1cc(C(F)(F)F)ccc1Cl,
101,N=C(N)NC(=N)Nc1ccc(SC(F)(F)F)cc1,
100,NC(N)=NC(N)=Nc1cc(Cl)ccc1Cl,
97.3,N=C(N)NC(=N)Nc1ccc(F)c(Cl)c1,
87.3,N=C(N)NC(=N)Nc1cccc(Cl)c1Cl,
66.9,N=C(N)NC(=N)Nc1ccc(Cl)cc1Cl,
53.5,COc1cc(NS(=O)(=O)c2ccc(N/C=C3\C(=O)N(c4ccc(I)cc4)N=C3C)cc2)nc(OC)n1,
39.5,N=C(N)NC(=N)Nc1cc(C(F)(F)F)cc(C(F)(F)F)c1,
38.5,N=C(N)NC(=N)Nc1ccc(Cl)c(Cl)c1,Activity [2]: 16.7 um; Activity [3]: Active; inhibition at 30 µM [4]: 96.4%; Activity [5]: 27.8 um; Activity [6]: 8.3 um; Activity [7]: 1.1 um; inhibition at 15 µM [8]: 73.1%; inhibition at 7.5 µM [9]: 9.1%; inhibition at 15 µM [10]: 67.4%; inhibition at 30 µM [11]: 86%; inhibition at 7.5 µM [12]: 39.5%; Activity [13]: 72.2 um; Activity [14]: 38.9 um
33.5,N=C(N)N=C(N)Nc1cc(Cl)cc(Cl)c1,
